System: MS2 coat protein
Experiment: apparent Kd, MS2 coat protein; higher = weaker binding; RNA-MaP array; FMN 200 µM where present
Procedure, shortened: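 SNAP-549-labelled MS2 coat protein, doubled from 0.7 or 1.5 nM to 3 µM, was titrated over designs transcribed by stalled E. coli RNA polymerase on Illumina sequencing-chip clusters. Titrations were run without and then with constant ligand in 100 mM Tris-HCl pH 7.5, 80 mM KCl, 4 mM MgCl2, BSA, DTT, yeast tRNA and Tween-20. The apparent Kd is the median of filtered per-cluster fits to green signal normalised to red-channel RNA signal and control-cluster median Fmax.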

[1] = designed as: OFF switch for flavin mononucleotide, no ligand
[2] = ligand present: flavin mononucleotide, designed as: OFF switch for flavin mononucleotide
[3] = designed as: ON switch for flavin mononucleotide, no ligand
[4] = ligand present: flavin mononucleotide, designed as: ON switch for flavin mononucleotide

Sequence	apparent Kd [1] [µM]	apparent Kd [2] [µM]	apparent Kd [3] [µM]	apparent Kd [4] [µM]
UGAUCUCGGGUUAGGAUAUACUGACAACAUAGACAGUAGAAGGAACAUGAGGAUCACCCAUGUGCAUUAACCAU	0.0251	0.0593		
AAGUUUUUACAAGGAUAUCAAUUUUAUCUUAAUUCAACAUGAGGAUCACCCAUGUAACAAUGGAGUGAGAAGGUGUAAUGGCUU			0.617	0.234
UUUUAGUGAGGAUAUGUGGCUUCGAUCGUGAGAUCGAGGCUACAGAAGGCACAUGAGGAUCACCCAUGUUCCUU	0.0145	0.0467		
UAUAUAUAGUAAGGAUAUGUAAUUUUUUUAUAAACAGAAGGUACUGACAUGAGGAUCACCCAUGUUUUAGUGUGGGCAUGUAGA	0.107	0.169		
CGUCCACAUGAGGAUCACCCAUGUGAGGAUAUCCAUACCCACAACCAAUACACAUUAUGGAGAAGGCACACACA	0.0202	0.0199		
AGCUAGCUAGGAUAUGCGUAAAUGUCGAAAGACGUAUUGGGACAUGAGGAUCACCCAUGUAGAAGGAGCUAGCA	0.0291	0.0545		
AAAUACCGGUGAGGAUAUUUUUAAUAGAGCUUUAUGAUAUACAUGAGGAUCACCCAUGUUACGUUAAAGAAGGCAUCGGAUAAA	0.0184	0.0166		
CUUUAGUGAGGAUAUCAGUAGUAAUACAAUAGUAUUACUACUGAGAAGGCACAUGAGGAUCACCCAUGUUCUUC	0.0173	0.05		
ACAGUCACAGUAACCUGUGGCCGUGAGGAUAUAUAUGGCUCGGAGCGGACAUGAGGAUCACCCAUGUAGAAGGCACGAACUAAA	0.00621	0.00709		
UGAUAGGAUAAAGGAUAUACGUGCUAGAGAUACUAGCAAAAUUUCCUCACAUGAGGAUCACCCAUGUAGAAGGUUAACCUAUCU	0.0147	0.0571		
GUCGUGUGAGGAUAUGAUUUUUCGGCGGGAUUGCGACUGCUUCAGAAGGCACAUGAGGAUCACCCAUGUUUGUC	0.0106	0.0212		
UCGUGAAGGACAGGAUAUGGACAUGAGGAUCACCCAUGUACAUGGGAUUAUAUACUGAAUUUAUACUAGAAGGGUUACAUAAAU	0.0317	0.0198		
AACACAACAUGAAACAUGAGGAUCACCCAUGUUGUUUGUAAUCAGGAUAUGAUCUCAAGAAUGAAUUAGAAGGGAUAGGGAGGG			0.0358	0.0471
UAAAUUAUACAAGGAUAUCUAUCGUAGUUUAGACUUACAUGAGGAUCACCCAUGUUAAUAUGUUUAGAGAAGGUGUAUUUUCAG			0.0433	0.0225
ACUGUUAAGACAGGAUAUCGAUUAUAACCUCUAAAACAUGAGGAUCACCCAUGUAGUCCGUAUUGCGAGAAGGGUCAUUUUAGU			0.295	0.233
AGUCGUCAAGGAUAUAUAGUGAAGCACAAGCAGUGCCCUCUACAUGAGGAUCACCCAUGUAGAAGGUGGCGACU	0.0156	0.0142		
CAGAUAGGUGUGAGGAUAUAUCGUUAGCAAUGGCUAUAGAAGGCACAUGAGGAUCACCCAUGUGAGAUUGGCGU	0.0213	0.0205		
AGCUGUGGCCGAGGAUAUCUAACUUCAAUAACCGAAAUAUAAUCGGACAUGAGGAUCACCCAUGUAGAGAAGGCGGUCUCAGCA	0.0152	0.0201		
GGAUCGAAUGUCAGGAUAUACCACUGGAUACAGUGGUAGAAGGGACAUGAGGAUCACCCAUGUGUUAUCGAUCC	0.0404	0.114		
CGGGAUCCGAAGGGCGAAAGCCCACAUGAGGAUCACCCAUGUAGAAGGCGGGCCGCAACGCGGCCCGAGGAUAUACAGGAUCCA	0.0179	0.037		

Reference: the EternaBench riboswitch data
